Assay outcomes (PubChem BioAssay)
Exocytosis inh = lytic granule exocytosis inhibition. TALL-104 LAMP-1 surface exposure, flow cytometry; cells stimulated with thapsigargin and PMA. inhibition, % at 10 µM. 360,000 compounds, 0.66% hits. AID 651702;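 active = inhibition above about 55%, limit read from the data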
UBC13 inh = inhibitors of human UBC13 polyubiquitin chain formation; AID 485273; TR-FRET; 330,000 compounds, 0.47% hits; inhibition, % at 20 µM; P61088; in the data active = inhibition above about 45%, passing the limit was not always enough
MIN6 prolif = MIN6 beta-cell proliferation induction; proliferation, % at 10 µM; 330,000 compounds, 0.29% hits; AID 2380; MIN6 cells proliferation, ATPlite luminescence, 48 h; cells starved in 0.2% serum; 100% = growth in 10% serum;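 active = compounds whose signal lies at least 3.5 SD above the mean of all wells on their plate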
Apaf1 inhib = blocks human Apaf-1 apoptosome activity. AID 489030. O14727. inhibition, % at 20 µM. reconstituted apoptosome caspase-3 activity, DEVD-Rh110 fluorescence. 330,000 compounds, 0.71% hits; active = inhibition of at least 40% at 20 µM
Target sequence (O14727 whole entry, looked up): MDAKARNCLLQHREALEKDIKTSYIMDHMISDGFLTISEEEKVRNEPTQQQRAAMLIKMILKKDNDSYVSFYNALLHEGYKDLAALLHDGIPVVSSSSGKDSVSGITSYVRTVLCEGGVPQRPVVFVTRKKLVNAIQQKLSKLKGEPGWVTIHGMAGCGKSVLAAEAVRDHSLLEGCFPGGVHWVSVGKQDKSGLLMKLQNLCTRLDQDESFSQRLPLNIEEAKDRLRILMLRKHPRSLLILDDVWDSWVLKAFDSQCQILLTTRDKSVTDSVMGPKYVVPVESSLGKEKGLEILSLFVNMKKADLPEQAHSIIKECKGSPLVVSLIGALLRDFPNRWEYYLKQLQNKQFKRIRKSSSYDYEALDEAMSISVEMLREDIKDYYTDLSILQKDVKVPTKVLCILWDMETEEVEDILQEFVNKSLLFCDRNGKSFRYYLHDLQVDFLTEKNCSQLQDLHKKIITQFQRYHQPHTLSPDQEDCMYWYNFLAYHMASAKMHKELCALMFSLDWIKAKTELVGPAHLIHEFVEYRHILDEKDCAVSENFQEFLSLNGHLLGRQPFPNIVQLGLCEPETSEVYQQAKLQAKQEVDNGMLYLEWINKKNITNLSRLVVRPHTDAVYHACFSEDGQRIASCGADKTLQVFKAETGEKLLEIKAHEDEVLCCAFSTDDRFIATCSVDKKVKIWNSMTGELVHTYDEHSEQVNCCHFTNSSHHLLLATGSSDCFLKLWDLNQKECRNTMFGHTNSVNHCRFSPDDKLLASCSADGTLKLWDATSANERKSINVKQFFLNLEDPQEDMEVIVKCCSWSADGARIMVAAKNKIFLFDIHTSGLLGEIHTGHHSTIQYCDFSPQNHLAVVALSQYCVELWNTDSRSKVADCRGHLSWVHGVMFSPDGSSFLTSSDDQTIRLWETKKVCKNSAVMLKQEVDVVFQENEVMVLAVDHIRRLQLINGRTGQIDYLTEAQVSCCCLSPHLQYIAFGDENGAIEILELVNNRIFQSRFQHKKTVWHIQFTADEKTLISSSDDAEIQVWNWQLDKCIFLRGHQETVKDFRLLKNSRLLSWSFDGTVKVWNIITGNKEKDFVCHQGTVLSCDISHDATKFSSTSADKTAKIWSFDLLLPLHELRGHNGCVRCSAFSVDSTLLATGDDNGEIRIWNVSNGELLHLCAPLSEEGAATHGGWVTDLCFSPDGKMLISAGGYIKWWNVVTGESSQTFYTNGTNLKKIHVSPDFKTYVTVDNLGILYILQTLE
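Material: cell-free apoptosome with Apaf-1, procaspase-3 and caspase-9; Buffer or medium: Hepes pH 7.5 with detergent and BSA; Reagent: cytochrome c trigger plus (Z-DEVD)2-Rh110 caspase-3 substrate; Times: compound with Apaf-1, dATP, procaspase-3 30 min, then 50 min reaction, room temperature; Technique: Rh110 fluorescence intensity.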
hiPSC survival = increases survival of single human iPS cells; hiPSC single-cell survival, ATPlite luminescence; 100% = ROCK inhibitor wells, 0% = DMSO; survival enhancement, % at 20 µM; 360,000 compounds, 0.044% hits; AID 602274; in the data active = survival enhancement above about 18%;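 note: cells exposed to compounds for 16 hours before the ATP read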
MPTP block = inhibitors of mitochondrial permeability transition pore; isolated mouse mitochondria, Ca2+ swelling absorbance, 30 min; inhibition, % at 10 µM; 360,000 compounds, 1.4% hits;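 active = inhibition of 50% or more, scaled per plate between neutral and stimulator controls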
Casp3 counter = counter-screen for UBC13 inhibitors: human caspase-3 inhibition; AID 488856; 1,400 compounds, 4% hits; inhibition, % at 20 µM; shares compounds with UBC13 inh; Recombinant caspase-3, Caspase-Glo 3/7 luminescence, 60 min;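 active = mean inhibition across replicates above about 26%, limit read from the data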
UBC13 conf = human UBC13 polyubiquitin inhibition, confirmed; UBC13 polyubiquitination, TR-FRET, biochemical; 1,400 compounds, 68% hits; inhibition, % at 10 µM; shares compounds with UBC13 inh; in the data active = inhibition above about 45%
Apaf-1 inh conf = Apaf-1 inhibition, single-dose confirmed; AID 504614; 1,800 compounds, 25% hits; inhibition, % at 20 µM; reconstituted apoptosome, caspase-3 DEVD-Rh110 fluorescence; shares compounds with Apaf1 inhib;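 active = mean inhibition of at least 40% at 20 µM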
Rh110 interf inh = interferes with Rh110 fluorescence, flagging false Apaf-1 inhibitors; shares compounds with Apaf1 inhib; Rh110 fluorescence interference, quenched caspase reaction; activation (fluorescence interference), % at 20 µM; 1,800 tested, under 10 active; AID 504615;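 active = signal rise of 40% or more at 20 µM, treated as a fluorescence artifact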
Fluor interf inh = shows fluorescence interference in the Apaf-1 inhibitor assay format. fluorescence interference counterscreen, Apaf-1 assay format. IC50, µM. shares compounds with Apaf1 inhib. 460 tested, under 10 active; call rule not given here
Each line names hits and unclear results; the compound was inactive in the other large screens (follow-up assays come after a bar, where shown). An excerpt weighted towards active compounds, which were near 3% of everything screened.

CCN(Cc1ccccc1)S(=O)(=O)c1ccc(C(=O)N(CCCN(C)C)c2nc3cc(C)cc(C)c3s2)cc1	UBC13 inh 74, Apaf1 inhib 42 | Casp3 counter inactive | UBC13 conf 109 | Apaf-1 inh conf inactive | Rh110 interf inh inactive
Cc1c(C(=O)Nc2ccc(S(=O)(=O)N(C)C3CCN(C)CC3)cc2)oc2ccccc12	UBC13 inh 56, Apaf1 inhib 53 | Casp3 counter inactive | UBC13 conf inactive | Apaf-1 inh conf inactive | Rh110 interf inh inactive
Cc1nnc(N/N=C/c2cccc(C(F)(F)F)c2)n1N	none
CC(=O)c1c(C)[nH]c(C(=O)Nc2cccc(S(=O)(=O)N3CCOCC3)c2)c1C	none
COc1ccc(-c2cc(NC(C)=O)c3ncc(-c4ccc(OC)c(OC)c4)n3c2)c(OC)c1	none (no result: UBC13 inh, MIN6 prolif, Apaf1 inhib)
C#CCOCCOCCOCCNc1nc(N2CCN(C(=O)CCCCCCCCCCNC(=O)[C@H](CCCCN)n3cc(CCO)nn3)CC2)nc(N2CCN(C(=O)CCCCCCCCCCNC(=O)[C@H](CCCCN)n3cc(CCCC(=O)O)nn3)CC2)n1	UBC13 inh 117.0, Apaf1 inhib 59.1 | Casp3 counter inactive | UBC13 conf 111.0 | Apaf-1 inh conf inactive | Rh110 interf inh inactive
COC(=O)C1=C(C)N(Cc2ccccc2)C(=NCc2cccc(Cl)c2)N[C@H]1c1ccccc1	UBC13 inh 70.5, Apaf1 inhib 56.0 | Casp3 counter inactive | UBC13 conf 67.3 | Apaf-1 inh conf inactive | Rh110 interf inh inactive
CCNc1ccc2noc3c2c1C(=O)c1ccccc1-3	none
CCOc1ccccc1N1CCN(C(=O)c2cc(-c3cc(OC)ccc3OC)nc3ccccc23)CC1	none
C#CCOCCOCCOCCNc1nc(N2CCN(C(=O)CCCCCCCCCCNC(=O)[C@@H](CCSC)n3cc(CCO)nn3)CC2)nc(N2CCN(C(=O)CCCCCCCCCCNC(=O)[C@H](CCC(=O)O)n3cc(CCCCCN)nn3)CC2)n1	UBC13 inh 102.1, Apaf1 inhib 61.6 | Casp3 counter inactive | UBC13 conf 77.4 | Apaf-1 inh conf inactive | Rh110 interf inh inactive
CCCCCc1cc(=O)oc2c(C(CCN(CC)CC)c3ccc(OC)cc3)c(OC)cc(OC)c12 (configuration not stated)	UBC13 inh 83, Apaf1 inhib 61 | Casp3 counter inactive | UBC13 conf 76 | Apaf-1 inh conf inactive | Rh110 interf inh inactive
FC(F)(F)c1cc(CCN2CCNC[C@@H]2CC2CCCCC2)cc(C(F)(F)F)c1	UBC13 inh 87, Apaf1 inhib 79 | Casp3 counter inactive | UBC13 conf 97 | Apaf-1 inh conf 41 | Rh110 interf inh inactive | Fluor interf inh inactive
C#CCOCCOCCOCCNc1nc(N2CCN(C(=O)CCCCCCCCCCNC(=O)Cn3cc(C[C@@H](C)O)nn3)CC2)nc(N2CCN(C(=O)CCCCCCCCCCNC(=O)[C@@H]([C@H](C)CC)n3cc(CCCCCN)nn3)CC2)n1	UBC13 inh 120, Apaf1 inhib 54 | Casp3 counter inactive | UBC13 conf 121 | Apaf-1 inh conf 50 | Rh110 interf inh inactive | Fluor interf inh inactive
CC1(NC(=O)CC(c2ccccc2)(c2ccccc2)c2ccccc2)CCN(CCCc2ccccc2)C1=O (configuration not stated)	none
O=C(O)C(F)=C1c2ccccc2-c2ccccc21	none
CCCCCc1cc(=O)oc2c(C(CCN3CCCC3)c3cc(OC)c(OC)c(OC)c3)c(OC)cc(OC)c12 (configuration not stated)	UBC13 inh 80, Apaf1 inhib 50 | Casp3 counter inactive | UBC13 conf 73 | Apaf-1 inh conf inactive | Rh110 interf inh inactive
COc1ccc(CNC(=O)/C=C/[C@H]2O[C@@H](n3ccc(=O)[nH]c3=O)[C@H](O)[C@@H]2O)cc1	none (no result: UBC13 inh, MIN6 prolif, Apaf1 inhib)
NC1=NC[C@H](CC2CCCCC2)N1CCc1cc(C(F)(F)F)cc(C(F)(F)F)c1	UBC13 inh 97, Apaf1 inhib 74 | Casp3 counter inactive | UBC13 conf 98 | Apaf-1 inh conf 50 | Rh110 interf inh inactive | Fluor interf inh inactive
COc1ccc(/C=N/Nc2cc(C)nc3ccc(OC)cc23)c(OC)c1	UBC13 inh 102, Apaf1 inhib 43 | Casp3 counter inactive | UBC13 conf 122 | Apaf-1 inh conf inactive | Rh110 interf inh inactive
Cc1ccccc1Nc1nc(-c2sc(NC(=O)c3cccc(Cl)c3)nc2C)cs1	none (no result: Exocytosis inh, hiPSC survival, MPTP block)
COc1cc(CC(=O)OCC(=O)NCc2cccs2)cc(OC)c1OC	none
CC[C@H](C)Cc1cn([C@@H](CCCN=C(NC(=O)OC(C)(C)C)NC(=O)OC(C)(C)C)C(=O)NCCCCCCCCCCC(=O)N2CCN(C(=O)OC(C)(C)C)CC2)nn1	UBC13 inh 53.9, Apaf1 inhib 57.3 | Casp3 counter inactive | UBC13 conf inactive | Apaf-1 inh conf inactive | Rh110 interf inh inactive
O=[N+]([O-])c1ccc(O)c(C=Nc2ccc3c(c2)OCO3)c1	none
CCOC(=O)[C@]12CCC=C1N(Cc1ccccc1)C(=O)[C@H](CC(=O)N1CCN(C(=O)c3ccco3)CC1)C2	none (no result: UBC13 inh, MIN6 prolif, Apaf1 inhib)
c1ccc(C2(CN3CCNC[C@H]3Cc3cccc4ccccc34)CC2)cc1	UBC13 inh 59, Apaf1 inhib 53 | Casp3 counter inactive | UBC13 conf 48 | Apaf-1 inh conf inactive | Rh110 interf inh inactive
Cc1cc(C(C)(C)CC(C)(C)C)ccc1OCCOCC[N+](C)(C)Cc1ccccc1	UBC13 inh 100.2, Apaf1 inhib 85.8 | Casp3 counter inactive | UBC13 conf 105.1 | Apaf-1 inh conf 59.2 | Rh110 interf inh inactive | Fluor interf inh inactive
CCCCCCCCCCCCCCCC[N+](C)(C)CCN(Cc1ccc(OC)cc1)c1ncccn1	UBC13 inh 119, Apaf1 inhib 98 | Casp3 counter inactive | UBC13 conf 124 | Apaf-1 inh conf 92 | Rh110 interf inh inactive | Fluor interf inh inactive
